# Experimental data reported in ChEMBL document CHEMBL3797186, “Single Residue Substitutions That Confer Voltage-Gated Sodium Ion Channel Subtype Selectivity in the NaV1.7 Inhibitory Peptide GpTx-1” (J Med Chem, 2016).
# Positions of bridges follow the written chain, without caps; N, C: chain ends. Residues, ends and D or L forms follow the SMILES beside them.
# How the values were obtained:
# Type in all cases: cell-based
# [1] = molecular target: T1, Sodium channel protein type 9 subunit alpha (Homo sapiens, UniProt Q15858); test: Inhibition of human Nav1.7 expressed in HEK293 cells by whole cell patch clamp electrophysiology method
# T1 sequence (Q15858 whole entry): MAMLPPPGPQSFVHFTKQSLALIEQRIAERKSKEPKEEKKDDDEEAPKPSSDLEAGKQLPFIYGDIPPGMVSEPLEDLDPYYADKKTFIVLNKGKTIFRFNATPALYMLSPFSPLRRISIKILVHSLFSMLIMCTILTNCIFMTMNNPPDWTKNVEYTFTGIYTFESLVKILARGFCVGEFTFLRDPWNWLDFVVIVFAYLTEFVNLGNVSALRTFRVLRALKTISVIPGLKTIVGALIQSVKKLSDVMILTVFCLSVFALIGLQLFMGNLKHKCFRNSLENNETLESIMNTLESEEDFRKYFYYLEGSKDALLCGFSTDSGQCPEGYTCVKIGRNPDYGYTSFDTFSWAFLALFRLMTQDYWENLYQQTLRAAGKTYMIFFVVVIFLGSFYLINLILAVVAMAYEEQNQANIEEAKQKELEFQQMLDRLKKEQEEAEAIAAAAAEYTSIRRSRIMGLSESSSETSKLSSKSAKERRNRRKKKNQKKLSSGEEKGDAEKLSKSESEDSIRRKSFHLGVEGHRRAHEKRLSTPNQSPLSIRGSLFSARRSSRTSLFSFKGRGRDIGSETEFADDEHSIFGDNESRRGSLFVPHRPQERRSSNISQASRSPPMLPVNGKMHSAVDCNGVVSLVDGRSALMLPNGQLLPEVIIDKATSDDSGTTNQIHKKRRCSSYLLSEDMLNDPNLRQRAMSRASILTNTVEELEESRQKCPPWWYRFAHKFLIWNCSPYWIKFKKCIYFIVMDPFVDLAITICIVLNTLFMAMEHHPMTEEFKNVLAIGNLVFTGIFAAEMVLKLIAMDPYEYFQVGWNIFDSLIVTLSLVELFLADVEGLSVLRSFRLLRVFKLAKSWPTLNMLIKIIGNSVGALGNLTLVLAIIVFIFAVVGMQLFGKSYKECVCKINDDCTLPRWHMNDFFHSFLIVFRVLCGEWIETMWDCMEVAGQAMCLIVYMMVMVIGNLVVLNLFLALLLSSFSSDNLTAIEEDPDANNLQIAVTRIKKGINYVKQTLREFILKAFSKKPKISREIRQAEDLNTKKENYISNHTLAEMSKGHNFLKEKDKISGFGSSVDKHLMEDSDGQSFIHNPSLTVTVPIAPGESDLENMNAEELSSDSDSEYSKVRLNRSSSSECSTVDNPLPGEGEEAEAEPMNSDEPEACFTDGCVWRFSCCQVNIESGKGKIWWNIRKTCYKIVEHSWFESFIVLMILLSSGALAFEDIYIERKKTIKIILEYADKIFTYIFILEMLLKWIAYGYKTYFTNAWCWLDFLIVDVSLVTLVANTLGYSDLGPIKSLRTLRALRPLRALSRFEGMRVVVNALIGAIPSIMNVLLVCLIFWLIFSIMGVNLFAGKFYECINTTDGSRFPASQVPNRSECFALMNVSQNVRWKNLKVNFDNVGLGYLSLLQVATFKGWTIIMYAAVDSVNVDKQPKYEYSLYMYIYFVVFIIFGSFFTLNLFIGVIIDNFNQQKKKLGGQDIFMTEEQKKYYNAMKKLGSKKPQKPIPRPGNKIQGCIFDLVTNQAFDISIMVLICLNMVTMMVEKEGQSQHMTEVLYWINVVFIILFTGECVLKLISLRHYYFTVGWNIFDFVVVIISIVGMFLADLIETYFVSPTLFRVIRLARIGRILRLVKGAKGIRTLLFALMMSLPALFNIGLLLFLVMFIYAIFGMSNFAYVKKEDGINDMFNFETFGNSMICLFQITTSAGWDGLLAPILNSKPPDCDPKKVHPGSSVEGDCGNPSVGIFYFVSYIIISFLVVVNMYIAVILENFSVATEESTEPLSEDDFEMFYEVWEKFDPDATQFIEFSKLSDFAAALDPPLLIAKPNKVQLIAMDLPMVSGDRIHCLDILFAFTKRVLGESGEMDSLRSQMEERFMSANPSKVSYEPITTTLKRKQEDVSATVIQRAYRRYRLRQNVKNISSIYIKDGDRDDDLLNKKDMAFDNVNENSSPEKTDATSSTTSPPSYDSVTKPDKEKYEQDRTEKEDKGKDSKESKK
# [2] = molecular target: T2, Sodium channel protein type 5 subunit alpha (Homo sapiens, UniProt Q14524); test: Inhibition of human Nav1.5 expressed in HEK293 cells by whole cell patch clamp electrophysiology method
# T2 sequence (Q14524 whole entry): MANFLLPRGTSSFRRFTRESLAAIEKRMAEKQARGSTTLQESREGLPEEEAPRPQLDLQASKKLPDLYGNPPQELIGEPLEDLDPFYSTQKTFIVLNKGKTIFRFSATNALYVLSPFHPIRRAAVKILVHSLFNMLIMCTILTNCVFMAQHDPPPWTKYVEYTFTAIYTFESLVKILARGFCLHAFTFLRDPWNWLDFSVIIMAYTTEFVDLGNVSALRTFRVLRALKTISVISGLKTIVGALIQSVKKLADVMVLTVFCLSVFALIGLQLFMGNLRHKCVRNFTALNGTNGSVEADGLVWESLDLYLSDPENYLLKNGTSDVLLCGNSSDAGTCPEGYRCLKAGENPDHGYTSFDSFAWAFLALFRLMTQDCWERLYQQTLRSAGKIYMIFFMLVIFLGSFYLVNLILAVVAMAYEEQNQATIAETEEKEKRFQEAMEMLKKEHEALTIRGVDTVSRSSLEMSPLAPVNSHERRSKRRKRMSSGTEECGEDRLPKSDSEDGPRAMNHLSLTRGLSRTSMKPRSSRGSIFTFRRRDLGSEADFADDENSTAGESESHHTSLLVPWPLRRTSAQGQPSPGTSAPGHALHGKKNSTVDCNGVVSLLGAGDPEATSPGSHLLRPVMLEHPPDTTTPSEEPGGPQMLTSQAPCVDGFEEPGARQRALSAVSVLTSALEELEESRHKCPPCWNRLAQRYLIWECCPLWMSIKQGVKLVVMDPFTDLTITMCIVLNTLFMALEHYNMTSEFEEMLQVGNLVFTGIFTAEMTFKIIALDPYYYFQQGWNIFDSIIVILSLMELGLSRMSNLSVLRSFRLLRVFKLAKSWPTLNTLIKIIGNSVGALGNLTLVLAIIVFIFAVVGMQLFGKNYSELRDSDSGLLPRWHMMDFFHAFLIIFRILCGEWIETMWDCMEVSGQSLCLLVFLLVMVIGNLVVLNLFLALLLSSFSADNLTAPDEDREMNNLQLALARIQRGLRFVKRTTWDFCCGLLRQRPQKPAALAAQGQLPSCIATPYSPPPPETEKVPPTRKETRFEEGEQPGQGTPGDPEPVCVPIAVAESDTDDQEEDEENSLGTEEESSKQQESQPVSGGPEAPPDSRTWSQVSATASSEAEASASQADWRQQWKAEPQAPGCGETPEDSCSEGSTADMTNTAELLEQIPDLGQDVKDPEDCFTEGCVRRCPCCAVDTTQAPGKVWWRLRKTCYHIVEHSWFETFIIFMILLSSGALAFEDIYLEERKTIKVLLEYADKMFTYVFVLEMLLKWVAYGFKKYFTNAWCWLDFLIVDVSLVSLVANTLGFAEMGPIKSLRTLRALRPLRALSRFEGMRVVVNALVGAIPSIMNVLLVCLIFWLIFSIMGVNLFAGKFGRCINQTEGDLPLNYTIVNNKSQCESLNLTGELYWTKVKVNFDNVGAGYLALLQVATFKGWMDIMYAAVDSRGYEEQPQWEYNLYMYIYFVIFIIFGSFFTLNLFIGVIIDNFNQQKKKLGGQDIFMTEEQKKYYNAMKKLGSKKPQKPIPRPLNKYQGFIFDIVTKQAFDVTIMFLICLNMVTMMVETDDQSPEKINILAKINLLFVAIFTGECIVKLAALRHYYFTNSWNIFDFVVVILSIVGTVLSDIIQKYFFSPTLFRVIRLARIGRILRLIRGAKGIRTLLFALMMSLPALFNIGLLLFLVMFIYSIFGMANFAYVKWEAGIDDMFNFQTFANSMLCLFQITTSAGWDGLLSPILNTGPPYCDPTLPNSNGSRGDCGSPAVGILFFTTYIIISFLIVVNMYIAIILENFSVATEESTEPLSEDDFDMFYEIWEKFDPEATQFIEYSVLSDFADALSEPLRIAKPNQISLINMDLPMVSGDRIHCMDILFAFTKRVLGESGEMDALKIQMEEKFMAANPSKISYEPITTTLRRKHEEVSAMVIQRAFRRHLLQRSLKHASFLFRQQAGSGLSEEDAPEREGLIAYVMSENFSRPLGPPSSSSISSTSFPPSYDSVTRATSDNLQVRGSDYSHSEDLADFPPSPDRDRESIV
# Summary of the method: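 Stable HEK293 line expressing human NaV1.5, recorded on the PatchXpress 7000A. Percent inhibition versus concentration was pooled from at least 10 cells, with two to three points per concentration. The pooled set was fitted with a four-parameter Hill equation to give a single IC50 curve.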
# [3] = molecular target: T2, Sodium channel protein type 5 subunit alpha; test: Inhibition of human Nav1.5 expressed in HEK293 cells assessed as inward peak current by ion-works quattro patch clamp electrophysiology method
# Summary of the method: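 Stable HEK293 line expressing human NaV1.5, recorded by population patch clamp on the IonWorks Quattro.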
# [4] = molecular target: T1, Sodium channel protein type 9 subunit alpha; test: Inhibition of human Nav1.7 expressed in HEK293 cells assessed as inward peak current by ion-works quattro patch clamp electrophysiology method
SMILES,IC50 [1] [nM],IC50 [2] [nM],IC50 [3] [nM],IC50 [4] [nM]
"CC[C@H](C)[C@@H]1NC(=O)[C@@H]2CSSC[C@@H]3NC(=O)[C@H](C(C)C)NC(=O)[C@H](CC(C)C)NC(=O)[C@H](CC(N)=O)NC(=O)[C@@H]4CCCN4C(=O)[C@H](CCCNC(=N)N)NC(=O)[C@H](CSSC[C@H](NC(=O)[C@@H](N)CC(=O)O)C(=O)N[C@@H](CC(C)C)C(=O)N[C@@H](C)C(=O)N[C@@H](Cc4ccccc4)C(=O)N[C@@H](CCSC)C(=O)N[C@@H](CCCNC(=N)N)C(=O)N[C@@H](CCCCN)C(=O)N2)NC(=O)[C@H](CSSC[C@@H](C(=O)N[C@@H](CCCCN)C(=O)N[C@@H](Cc2ccc(O)cc2)C(=O)N[C@H](C(=O)N[C@@H](Cc2ccccc2)C(N)=O)C(C)C)NC(=O)[C@H](Cc2c[nH]c4ccccc24)NC(=O)[C@H](CCCCN)NC(=O)[C@H](Cc2cnc[nH]2)NC(=O)[C@H]([C@@H](C)O)NC(=O)[C@H](CCCNC(=N)N)NC(=O)[C@H](CO)NC3=O)NC(=O)[C@H](CCCCN)NC(=O)[C@H](CC(=O)O)NC(=O)[C@H](CC(N)=O)NC(=O)[C@H](CC(=O)O)NC(=O)[C@@H]2CCCN2C1=O (H-DCLAFMRKCIPDNDKCCRPNLVCSRTHKWCKYVF-NH2; disulfide 2-17, 9-23, 16-30)",27,> 10000,,
"CC[C@H](C)[C@@H]1NC(=O)[C@@H]2CSSC[C@@H]3NC(=O)[C@H](C(C)C)NC(=O)[C@H](CC(C)C)NC(=O)[C@H](CC(N)=O)NC(=O)[C@@H]4CCCN4C(=O)[C@H](CCCNC(=N)N)NC(=O)[C@H](CSSC[C@H](N)C(=O)N[C@@H](CC(C)C)C(=O)NCC(=O)N[C@@H](Cc4ccccc4)C(=O)N[C@@H](CCSC)C(=O)N[C@@H](CCCNC(=N)N)C(=O)N[C@@H](CCCCN)C(=O)N2)NC(=O)[C@H](CSSC[C@@H](C(=O)N[C@@H](CCCCN)C(=O)N[C@@H](Cc2ccc(O)cc2)C(=O)N[C@H](C(=O)N[C@@H](Cc2ccccc2)C(N)=O)C(C)C)NC(=O)[C@H](Cc2c[nH]c4ccccc24)NC(=O)[C@H](CCCCN)NC(=O)[C@H](Cc2cnc[nH]2)NC(=O)[C@H]([C@@H](C)O)NC(=O)[C@H](CCCNC(=N)N)NC(=O)[C@H](CO)NC3=O)NC(=O)[C@H](CCCCN)NC(=O)[C@H](CC(=O)O)NC(=O)[C@H](CC(N)=O)NC(=O)[C@H](CC(=O)O)NC(=O)[C@@H]2CCCN2C1=O (H-CLGFMRKCIPDNDKCCRPNLVCSRTHKWCKYVF-NH2; disulfide 1-16, 8-22, 15-29)",8,,> 5000,
"CC[C@H](C)[C@@H]1NC(=O)[C@@H]2CSSC[C@@H]3NC(=O)[C@H](C(C)C)NC(=O)[C@H](CC(C)C)NC(=O)[C@H](CC(N)=O)NC(=O)[C@@H]4CCCN4C(=O)[C@H](CCCNC(=N)N)NC(=O)[C@H](CSSC[C@H](NC(=O)[C@@H](N)CC(=O)O)C(=O)N[C@@H](CC(C)C)C(=O)NCC(=O)N[C@@H](Cc4ccccc4)C(=O)N[C@@H](CCSC)C(=O)N[C@@H](CCCNC(=N)N)C(=O)N[C@@H](CCCCN)C(=O)N2)NC(=O)[C@H](CSSC[C@@H](C(=O)N[C@@H](CCCCN)C(=O)N[C@@H](Cc2ccc(O)cc2)C(=O)N[C@H](C(=O)N[C@@H](Cc2ccccc2)C(N)=O)C(C)C)NC(=O)[C@H](Cc2c[nH]c4ccccc24)NC(=O)[C@H](CC(=O)O)NC(=O)[C@H](Cc2cnc[nH]2)NC(=O)[C@H]([C@@H](C)O)NC(=O)[C@H](CCCNC(=N)N)NC(=O)[C@H](CO)NC3=O)NC(=O)[C@H](CCCCN)NC(=O)[C@H](CC(=O)O)NC(=O)[C@H](CC(N)=O)NC(=O)[C@H](CC(=O)O)NC(=O)[C@@H]2CCCN2C1=O (H-DCLGFMRKCIPDNDKCCRPNLVCSRTHDWCKYVF-NH2; disulfide 2-17, 9-23, 16-30)",16,> 10000,,
"CC[C@H](C)[C@@H]1NC(=O)[C@@H]2CSSC[C@@H]3NC(=O)[C@H](C(C)C)NC(=O)[C@H](CC(C)C)NC(=O)[C@H](CC(N)=O)NC(=O)[C@@H]4CCCN4C(=O)[C@H](CCC(=O)O)NC(=O)[C@H](CSSC[C@H](NC(=O)[C@@H](N)CC(=O)O)C(=O)N[C@@H](CC(C)C)C(=O)NCC(=O)N[C@@H](Cc4ccccc4)C(=O)N[C@@H](CCSC)C(=O)N[C@@H](CCCNC(=N)N)C(=O)N[C@@H](CCCCN)C(=O)N2)NC(=O)[C@H](CSSC[C@@H](C(=O)N[C@@H](CCCCN)C(=O)N[C@@H](Cc2ccc(O)cc2)C(=O)N[C@H](C(=O)N[C@@H](Cc2ccccc2)C(N)=O)C(C)C)NC(=O)[C@H](Cc2c[nH]c4ccccc24)NC(=O)[C@H](CCCCN)NC(=O)[C@H](Cc2cnc[nH]2)NC(=O)[C@H]([C@@H](C)O)NC(=O)[C@H](CCCNC(=N)N)NC(=O)[C@H](CO)NC3=O)NC(=O)[C@H](CCCCN)NC(=O)[C@H](CC(=O)O)NC(=O)[C@H](CC(N)=O)NC(=O)[C@H](CC(=O)O)NC(=O)[C@@H]2CCCN2C1=O (H-DCLGFMRKCIPDNDKCCEPNLVCSRTHKWCKYVF-NH2; disulfide 2-17, 9-23, 16-30)",17,> 10000,> 5000,
"CC[C@H](C)[C@@H]1NC(=O)[C@@H]2CSSC[C@@H]3NC(=O)[C@H](C(C)C)NC(=O)[C@H](CC(C)C)NC(=O)[C@H](CC(N)=O)NC(=O)[C@@H]4CCCN4C(=O)[C@H](CCCNC(=N)N)NC(=O)[C@H](CSSC[C@H](NC(=O)[C@@H](N)CC(=O)O)C(=O)N[C@@H](CC(C)C)C(=O)NCC(=O)N[C@@H](Cc4ccccc4)C(=O)N[C@@H](CCSC)C(=O)N[C@@H](CCCNC(=N)N)C(=O)N[C@@H](CCCCN)C(=O)N2)NC(=O)[C@H](CSSC[C@@H](C(=O)N[C@@H](CCCCN)C(=O)N[C@@H](Cc2c[nH]c4ccccc24)C(=O)N[C@H](C(=O)N[C@@H](Cc2ccccc2)C(N)=O)C(C)C)NC(=O)[C@H](Cc2c[nH]c4ccccc24)NC(=O)[C@H](CCCCN)NC(=O)[C@H](Cc2c[nH]cn2)NC(=O)[C@H]([C@@H](C)O)NC(=O)[C@H](CCCNC(=N)N)NC(=O)[C@H](CO)NC3=O)NC(=O)[C@H](CCCCN)NC(=O)[C@H](CC(=O)O)NC(=O)[C@H](CC(N)=O)NC(=O)[C@H](CC(=O)O)NC(=O)[C@@H]2CCCN2C1=O (H-DCLGFMRKCIPDNDKCCRPNLVCSRTHKWCKWVF-NH2; disulfide 2-17, 9-23, 16-30)",12,,> 5000,
"CC[C@H](C)[C@@H]1NC(=O)[C@@H]2CSSC[C@@H]3NC(=O)[C@H](C(C)C)NC(=O)[C@H](CC(C)C)NC(=O)[C@H](CC(N)=O)NC(=O)[C@H](CCCCN)NC(=O)[C@H](CCCNC(=N)N)NC(=O)[C@H](CSSC[C@H](NC(=O)[C@@H](N)CC(=O)O)C(=O)N[C@@H](CC(C)C)C(=O)NCC(=O)N[C@@H](Cc4ccccc4)C(=O)N[C@@H](CCSC)C(=O)N[C@@H](CCCNC(=N)N)C(=O)N[C@@H](CCCCN)C(=O)N2)NC(=O)[C@H](CSSC[C@@H](C(=O)N[C@@H](CCCCN)C(=O)N[C@@H](Cc2ccc(O)cc2)C(=O)N[C@H](C(=O)N[C@@H](Cc2ccccc2)C(N)=O)C(C)C)NC(=O)[C@H](Cc2c[nH]c4ccccc24)NC(=O)[C@H](CCCCN)NC(=O)[C@H](Cc2cnc[nH]2)NC(=O)[C@H]([C@@H](C)O)NC(=O)[C@H](CCCNC(=N)N)NC(=O)[C@H](CO)NC3=O)NC(=O)[C@H](CCCCN)NC(=O)[C@H](CC(=O)O)NC(=O)[C@H](CC(N)=O)NC(=O)[C@H](CC(=O)O)NC(=O)[C@@H]2CCCN2C1=O (H-DCLGFMRKCIPDNDKCCRKNLVCSRTHKWCKYVF-NH2; disulfide 2-17, 9-23, 16-30)",2.3,> 10000,> 5000,
"CSCC[C@@H]1NC(=O)[C@H](Cc2ccccc2)NC(=O)CNC(=O)[C@H](CC(C)C)NC(=O)[C@@H](NC(=O)[C@@H](N)CC(=O)O)CSSC[C@@H]2NC(=O)[C@@H]3CSSC[C@@H](C(=O)N[C@@H](CCCCN)C(=O)N[C@@H](Cc4ccc(O)cc4)C(=O)N[C@H](C(=O)N[C@@H](Cc4ccccc4)C(N)=O)C(C)C)NC(=O)[C@H](Cc4c[nH]c5ccccc45)NC(=O)[C@H](CCCCN)NC(=O)[C@H](Cc4cnc[nH]4)NC(=O)[C@H]([C@@H](C)O)NC(=O)[C@H](CCCNC(=N)N)NC(=O)[C@H](CO)NC(=O)[C@H](CSSC[C@H](NC(=O)[C@H](CCCCN)NC(=O)[C@H](CCCNC(=N)N)NC1=O)C(=O)N[C@@H](CC(=O)O)C(=O)N1CCC[C@H]1C(=O)N[C@@H](CC(=O)O)C(=O)N[C@@H](CC(N)=O)C(=O)N[C@@H](CC(=O)O)C(=O)N[C@@H](CCCCN)C(=O)N3)NC(=O)[C@H](C(C)C)NC(=O)[C@H](CC(C)C)NC(=O)[C@H](CC(N)=O)NC(=O)[C@@H]1CCCN1C(=O)[C@H](CCCNC(=N)N)NC2=O (H-DCLGFMRKCDPDNDKCCRPNLVCSRTHKWCKYVF-NH2; disulfide 2-17, 9-23, 16-30)",4,> 10000,> 5000,
CSCC[C@@H]1NC(=O)[C@H](Cc2ccccc2)NC(=O)CNC(=O)[C@H](CC(C)C)NC(=O)[C@@H](NC(=O)[C@@H](N)CC(=O)O)CSSC[C@@H]2NC(=O)[C@@H]3CSSC[C@@H](C(=O)N[C@@H](CCCCN)C(=O)N[C@@H](Cc4ccc(O)cc4)C(=O)N[C@H](C(=O)N[C@@H](Cc4ccccc4)C(N)=O)C(C)C)NC(=O)[C@H](Cc4c[nH]c5ccccc45)NC(=O)[C@H](CCCCN)NC(=O)[C@H](Cc4c[nH]cn4)NC(=O)[C@H]([C@@H](C)O)NC(=O)[C@H](CCCNC(=N)N)NC(=O)[C@H](CO)NC(=O)[C@H](CSSC[C@H](NC(=O)[C@H](CCCCN)NC(=O)[C@H](CCCNC(=N)N)NC1=O)C(=O)N[C@@H](Cc1cccc4ccccc14)C(=O)N1CCC[C@H]1C(=O)N[C@@H](CC(=O)O)C(=O)N[C@@H](CC(N)=O)C(=O)N[C@@H](CC(=O)O)C(=O)N[C@@H](CCCCN)C(=O)N3)NC(=O)[C@H](C(C)C)NC(=O)[C@H](CC(C)C)NC(=O)[C@H](CC(N)=O)NC(=O)[C@@H]1CCCN1C(=O)[C@H](CCCNC(=N)N)NC2=O,6,,> 5000,160
